# Measurements as given in PubChem BioAssay.
# Activity calls are given as the source filed them.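 Rule for the calls, unless noted: active = inhibition above 20% together with a positive visual image hit; inconclusive = visual image hit but inhibition not above 20%; inactive = no visual image hit.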
# Tests used:
# [1] = inhibitors of TNFa-induced NFkB p65 translocation, primary screen, imaging, HUVEC, MLSMR starter and 10KST1 sets (AID 438); details: HUVEC TNFa-induced p65 nuclear translocation; cell count: measured here: nuclei count (cytotoxicity indicator), at 2.08 µM; inhibition: at 2 µM, stronger effect = higher value, 0% TNFa-plus-vehicle, 100% no-TNFa wells;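 note: compound added about 3h40 before a 20 min TNFalpha stimulation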;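 for inhibition: signal is the nuclear over cytoplasmic p65 intensity ratio per well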
# [2] = inhibitors of E-selectin induction by TNFa, primary screen, imaging, HUVEC, immunofluorescence, MLSMR starter and 10KST1 sets (AID 487;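 active = visually confirmed hit in the image check and inhibition above 20%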;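 for inhibition: signal is fraction of cell area covered by stained E-selectin grains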;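 for nuclei count: 100% = median nuclei count of all wells on the same plate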); details: HUVEC TNFalpha-induced E-selectin immunofluorescence imaging, at 2 µM; inhibition: stronger effect = higher value; nuclei count: measured here: cell number, toxicity
# [3] = DUSP6 inhibitors restoring Erk phosphorylation by chemical complementation, primary imaging in DUSP6-transfected HeLa (AID 609;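 active = compounds giving at least 50% inhibition in the cell-based MKP-3 phosphatase rescue imaging test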;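 for inhibition: phospho-Erk level distribution per well compared with pooled transfected vehicle control wells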); details: HeLa MKP-3 transfected, phospho-Erk imaging KS statistic, at 10 µM, cells stimulated with TPA for 15 min
# [4] = target: Dual specificity protein phosphatase 6 (Homo sapiens) (UniProt Q16828); assay: as above; details: HeLa MKP-3 transfected, phospho-Erk imaging KS statistic; at 10 µM; stronger effect = higher value; cells stimulated with TPA for 15 min
# [5] = target: Voltage-gated potassium channel subunit beta-2 (Rattus norvegicus) (UniProt P62483); assay: KvBeta enzyme negative modulators, primary screen, biochemical, NADPH fluorescence (AID 622;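 active = fluorescence slope higher than the sample average by over 3 SD, cut at about -0.22 in these data, passing the limit was not always enough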;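 note: slope of raw intensity against log time taken from 70 to 1610 s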); details: recombinant KvBeta, 4-cyanobenzaldehyde reduction, at 10 µM, stronger effect = higher value
# [6] = target: Voltage-gated potassium channel subunit beta-2 (Rattus norvegicus) (UniProt P62483); assay: KvBeta positive modulators, primary screen, biochemical, NADPH fluorescence (AID 623;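 active = NADPH fluorescence slope more negative than the mean of all samples by about 3 SD, 99.7% confidence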;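 note: fluorescence intensity change per second fitted from 20 to 320 s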); details: Recombinant KvBeta, NADPH fluorescence decrease slope, 10 min; at 10 µM; stronger effect = lower value
# [7] = target: Muscarinic acetylcholine receptor M4 (Homo sapiens) (UniProt P08173); assay: compounds altering M4/GIRK thallium flux, either direction, primary screen, M4 allosteric agonist project, cell-based, HEK293 M4/GIRK, BTC-AM (AID 625;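 active = fluorescence slope after compound addition differing from the mean of all tested samples at 99.7% confidence, mostly higher but some lower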;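 note: thallium influx through GIRK channels coupled to M4 in HEK293 cells with BTC-AM dye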); details: at 10 µM, actives lie on both sides
# Procedure, shortened: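 Material: M4/GIRK1/GIRK2 stable HEK293 cell line. Medium: pH 7.3 thallium assay buffer. Dosing: single compound concentration, 10 µM final. Schedule: 1 h dye loading, 2 min kinetic read. Measured by: kinetic fluorescence with BTC-AM dye. Read-out: post-addition slope, 15–24 s, of baseline-normalized fluorescence. Benchmarks: carbachol and DMSO controls.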
# [8] = inhibitors of larval lipid processing in zebrafish, primary screen, whole organism, PED6 fluorescence, gall bladder and intestine (AID 686;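 active = a full or partial loss of lipid-probe fluorescence in the fish gall bladder, intestine or both, judged by eye; inactive = no fluorescence loss, or compound toxic to the fish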;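 note: larvae 5 to 7 days old with five fish per well; signal comes from phospholipase A2 cleavage of quenched PED6 carried via bile; overnight exposure to compound and PED6 before scoring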); details: Zebrafish larvae PED6 lipid processing, fluorescence scoring; screened at 20 µM (by protocol)
# Procedure, shortened: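 System: live zebrafish larvae aged 5-7 days, whole organism; measure: graded gall bladder and intestinal fluorescence inhibition per well; incubation: overnight exposure; reagent: ingested quenched lipid PED6 at 100 nM; signal: By-eye fluorescence microscopy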
# [9] = inhibitors of Chlamydomonas gravitaxis, primary screen, whole organism, Chlamydomonas reinhardtii, WT vs cilia-less mutant, absorbance, 96-well (AID 463189;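 active = inhibition at or above 50% relative to wild type and mutant plate controls; inactive = inhibition below 50%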;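 note: 0% = wild type cc124 cells in DMSO and 100% = ciliumless bld1 mutant cells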); details: OD600 absorbance, 2 days, at 10 µM, stronger effect = higher value
# [10] = measured here: cell density z-score
# [11] = measured here: nuclear c-Myc green intensity z-score
# [12] = measured here: nuclear pErk red intensity z-score, stronger effect = higher value
# Sequence of Muscarinic acetylcholine receptor M4 (Homo sapiens) (P08173 whole entry, looked up): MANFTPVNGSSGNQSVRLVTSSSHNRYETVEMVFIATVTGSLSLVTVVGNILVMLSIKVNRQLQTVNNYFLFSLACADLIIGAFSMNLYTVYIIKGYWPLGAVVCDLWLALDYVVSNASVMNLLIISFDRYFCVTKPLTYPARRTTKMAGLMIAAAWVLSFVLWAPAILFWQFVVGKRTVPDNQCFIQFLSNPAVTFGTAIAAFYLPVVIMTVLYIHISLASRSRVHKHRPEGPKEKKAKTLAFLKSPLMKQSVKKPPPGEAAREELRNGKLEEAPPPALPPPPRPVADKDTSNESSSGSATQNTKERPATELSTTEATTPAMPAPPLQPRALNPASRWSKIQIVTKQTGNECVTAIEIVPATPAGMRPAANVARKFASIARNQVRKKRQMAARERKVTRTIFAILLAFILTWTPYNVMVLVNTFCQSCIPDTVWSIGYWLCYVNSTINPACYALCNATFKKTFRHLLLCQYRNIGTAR
# Sequence of Voltage-gated potassium channel subunit beta-2 (Rattus norvegicus) (P62483 whole entry, looked up): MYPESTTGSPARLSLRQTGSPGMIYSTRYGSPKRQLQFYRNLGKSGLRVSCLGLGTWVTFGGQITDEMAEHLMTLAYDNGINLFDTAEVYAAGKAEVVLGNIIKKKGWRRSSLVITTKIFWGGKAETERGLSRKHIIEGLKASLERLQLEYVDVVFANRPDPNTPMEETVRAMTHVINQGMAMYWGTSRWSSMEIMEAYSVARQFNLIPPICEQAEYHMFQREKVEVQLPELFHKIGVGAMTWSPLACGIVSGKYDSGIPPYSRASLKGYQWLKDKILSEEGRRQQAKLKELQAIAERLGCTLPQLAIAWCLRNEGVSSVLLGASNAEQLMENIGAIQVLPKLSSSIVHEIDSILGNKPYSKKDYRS
# Sequence of Dual specificity protein phosphatase 6 (Homo sapiens) (Q16828 whole entry, looked up): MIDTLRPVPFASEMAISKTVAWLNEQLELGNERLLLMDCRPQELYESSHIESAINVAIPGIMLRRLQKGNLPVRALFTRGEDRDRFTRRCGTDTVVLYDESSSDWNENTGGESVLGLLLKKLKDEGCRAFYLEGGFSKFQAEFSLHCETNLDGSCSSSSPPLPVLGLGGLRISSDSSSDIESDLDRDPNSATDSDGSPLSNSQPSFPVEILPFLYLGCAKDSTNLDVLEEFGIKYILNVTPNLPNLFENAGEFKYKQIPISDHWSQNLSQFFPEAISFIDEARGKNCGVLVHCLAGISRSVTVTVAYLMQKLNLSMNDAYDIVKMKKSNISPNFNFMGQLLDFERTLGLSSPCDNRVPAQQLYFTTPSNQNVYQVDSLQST
SMILES,cell count [1],inhibition [1],inhibition [2],nuclei count [2] [%],"z-score [3, 10]","z-score [3, 11]","z-score [3, 12]",inhibition [4],fluorescence slope [5],NADPH fluorescence slope [6],fluorescence slope [7],outcome [8],inhibition [9]
Cc1cc(C)n(CC2CC(=O)N(c3ccc(F)c(Cl)c3)C2=O)n1 (centres undefined),460,-0.7% (inactive),-64.8% (inactive),111,-0.992,0.731,-1.56,-3.97% (inactive),-0.314 (inactive),1.8e-05 (inactive),0.00494 (inactive),inactive,-11.1% (inactive)
Cn1cc(Cl)nc1C(O)c1ccccc1 (centres undefined),629,-11% (inactive),-61.5% (inactive),174,0.432,-0.744,-0.497,-0.233% (inactive),-0.481 (inactive),-2.6e-05 (inactive),0.00721 (inactive),inactive,20.3% (inactive)
O=C(O)CCCC(=O)N1CCN(C(c2ccccc2)c2ccccc2)CC1,593,2% (inactive),16.4% (inactive),93.4,0.508,0.369,-2.19,-9.53% (inactive),-0.501 (inactive),-2.2e-05 (inactive),0.00548 (inactive),inactive,-16% (inactive)
Cc1cc(SCCC(=O)O)nc2ccccc12,685,-18.8% (inactive),-36.7% (inactive),201,-0.264,0.626,0.219,5.95% (inactive),-0.488 (inactive),-4.8e-05 (inactive),0.00621 (inactive),inactive,-15.2% (inactive)
CC1(C)Cc2ccccc2-c2c1c(=O)n(-c1ccccc1)c1nnnn21,624,8.6% (inactive),-45% (inactive),92.5,0.648,-0.29,-0.398,4.72% (inactive),-0.51 (inactive),-1.7e-05 (inactive),0.00444 (inactive),inactive,13.9% (inactive)
COC(=O)CSCC(=O)Nc1cc2c(cc1C(C)=O)OCO2,333,-6.3% (inactive),-95.3% (inactive),76.4,0.0556,-1.11,1.67,-4.78% (inactive),-0.452 (inactive),1.5e-05 (inactive),0.00475 (inactive),inactive,22.6% (inactive)
Nc1ccc2oc(-c3ccccc3Cl)nc2c1,644,-0.2% (inactive),7.8% (inactive),145,0.0664,-0.553,-0.135,-7.67% (inactive),-0.136 (inactive),-5.7e-05 (inactive),0.00466 (inactive),inactive,26.6% (inactive)
COC(=O)C(NC(=O)c1ccc(F)cc1)(Nc1nc(C)cs1)C(F)(F)F (centres undefined),695,-6.3% (inactive),-18.4% (inactive),151,-0.266,-0.66,0.98,-3.95% (inactive),-0.444 (inactive),-4.6e-05 (inactive),0.00339 (inactive),inactive,7.8% (inactive)
Cc1c(=O)n(OCc2c(F)cccc2F)c2ccccc2[n+]1[O-],542,-10.8% (inactive),-125% (inactive),163,-0.166,-0.624,-0.0317,3.97% (inactive),-0.406 (inactive),-4.3e-05 (inactive),0.00531 (inactive),inactive,-0.428% (inactive)
CSc1nc2sc3c(c2c2nnnn12)CCC3,594,-5.2% (inactive),-73% (inactive),143,-0.0727,0.543,0.37,1.63% (inactive),-0.441 (inactive),-0.000113 (inactive),0.00506 (inactive),inactive,17.9% (inactive)
CCOc1cccc(NC(=O)C2CC(=O)NC(=Nc3ccccc3)S2)c1 (centres undefined),590,-4.7% (inactive),-27.3% (inactive),117,-0.0327,-1.3,-0.145,-11.4% (inactive),-0.456 (inactive),-1.8e-05 (inactive),0.00448 (inactive),inactive,8.03% (inactive)
CCOc1ccc(N=C2C(=O)N(CN3CCOCC3)c3ccccc32)cc1,653,-4.3% (inactive),-371% (inactive),156,0.894,-0.754,-0.416,10.1% (inactive),-0.486 (inactive),-7.9e-05 (inactive),0.00278 (inactive),inactive,9.3% (inactive)
Cc1ccc(Cn2ncc3c(N4CCN(Cc5ccc(Cl)cc5)CC4)ncnc32)cc1,549,22.5% (active),-21.2% (inactive),134,-0.467,0.343,1.03,5.95% (inactive),-0.368 (inactive),-6.6e-05 (inactive),0.00938 (inactive),inactive,60.8% (active)
